Test results published in ChEMBL document CHEMBL2010802, “Melodinines M-U, cytotoxic alkaloids from Melodinus suaveolens” (J Nat Prod, 2012).

Experiments:
Assay type in all cases: functional, cell-based
[1] = system: SW480; experiment: Cytotoxicity against human SW480 cells after 48 hrs by MTT assay; conditions: SW480, 48 h
Outline: (§1)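 Cells grown in RPMI-1640 or DMEM with 10% FBS, 5% CO2, 37 °C, at 1 × 10^5 cells/mL. Adherent lines (A-549, MCF-7, SMMC-7721, SW480) were left to attach 12 h before dosing; suspension HL-60 was seeded just before dosing. Exposed 48 h to 0.064, 0.32, 1.6, 8 and 40 μM in triplicate, with cisplatin as positive control. MTT viability read-out; IC50 by Reed and Muench method.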

[2] = system: A549; experiment: Cytotoxicity against human A549 cells after 48 hrs by MTT assay; conditions: A549, 48 h; outline: as §1
[3] = system: MCF7; experiment: Cytotoxicity against human MCF7 cells after 48 hrs by MTT assay; conditions: MCF7, 48 h; outline: as §1
[4] = system: HL-60; experiment: Cytotoxicity against human HL60 cells after 48 hrs by MTT assay; conditions: HL-60, 48 h; outline: as §1
[5] = system: SMMC-7721; experiment: Cytotoxicity against human SMMC7721 cells after 48 hrs by MTT assay; conditions: SMMC-7721, 48 h; outline: as §1

## CC[C@]12C=CCN3CC[C@]4(C(=C(C(=O)OC)C1)Nc1cc(OC)ccc14)[C@@H]32
[1]
  IC50: 2.4 µM
[2]
  IC50: 1 µM
[3]
  IC50: 0.2 µM
[4]
  IC50: 0.5 µM
[5]
  IC50: 1.1 µM

## CC[C@]12C=CCN3CC[C@]4(C(=C(C(=O)OC)C1)Nc1cc(O)ccc14)[C@@H]32
[1]
  IC50: > 40 µM
[2]
  IC50: 17.6 µM
[3]
  IC50: > 40 µM
[4]
  IC50: 6 µM
[5]
  IC50: 15.5 µM

## CC[C@]12C=C[C@@H](CC(C)=O)N3CC[C@]4(C(=C(C(=O)OC)C1)Nc1ccccc14)[C@@H]32
[1]
  IC50: 0.5 µM
[2]
  IC50: 0.6 µM
[3]
  IC50: 0.4 µM
[4]
  IC50: 0.2 µM
[5]
  IC50: 0.3 µM

## CC[C@]12C=CCN3CC[C@]4(C(=C(C(=O)OC)C1)Nc1cc(O)c(C)cc14)[C@@H]32 [MELODININE N]
[1]
  IC50: 15.1 µM
[2]
  IC50: 18.5 µM
[3]
  IC50: 15 µM
[4]
  IC50: 3.5 µM
[5]
  IC50: 15.5 µM

## CC[C@]12C=CCN3CC[C@]4(C(=C(C(=O)OC)C1)Nc1ccc(O)cc14)[C@@H]32 [MELODININE P]
[1]
  IC50: > 40 µM
[2]
  IC50: > 40 µM
[3]
  IC50: > 40 µM
[4]
  IC50: 28.1 µM
[5]
  IC50: > 40 µM

## CC[C@]12C=CCN3CC[C@]4(C(=C(C(=O)OC)C1)Nc1cc(O)c(COC)cc14)[C@@H]32 [MELODININE O]
[1]
  IC50: 14.9 µM
[2]
  IC50: 18.2 µM
[3]
  IC50: 15.7 µM
[4]
  IC50: 10 µM
[5]
  IC50: 15.2 µM

## CC[C@@]12CC(C(=O)OC)=C3Nc4ccccc4[C@@]34CCN([C@H](CC(C)=O)[C@@H]3O[C@@H]31)[C@@H]24 [MELODININE S]
[1]
  IC50: 13.5 µM
[2]
  IC50: 15.2 µM
[3]
  IC50: 7 µM
[4]
  IC50: 4.8 µM
[5]
  IC50: 11.2 µM

## COC(=O)C1=C2Nc3ccccc3[C@@]23CCN2[C@H](CC(C)=O)C=C[C@@]([C@@H](C)O)(C1)[C@H]23 [MELODININE R]
[1]
  IC50: 1.6 µM
[2]
  IC50: 3.9 µM
[3]
  IC50: 1.8 µM
[4]
  IC50: 0.7 µM
[5]
  IC50: 3.3 µM

## COC(=O)C1=C2Nc3ccccc3[C@@]23CCN2CC=C[C@@]([C@@H](C)OC(C)=O)(C1)[C@H]23
[1]
  IC50: 15 µM
[2]
  IC50: 15.5 µM
[3]
  IC50: 14.2 µM
[4]
  IC50: 5.8 µM
[5]
  IC50: 6 µM

## COC(=O)C1=C2Nc3cc(OC)ccc3[C@@]23CCN2CC=C[C@@]([C@@H](C)O)(C1)[C@H]23
[1]
  IC50: 13.1 µM
[2]
  IC50: 19.7 µM
[3]
  IC50: 21.3 µM
[4]
  IC50: 6.3 µM
[5]
  IC50: 16 µM

## CC[C@]12C=CCN3CC[C@]4(C(=C(C(=O)OC)C1)Nc1ccccc14)[C@@H]32 [TABERSONINE]
[1]
  IC50: 12.1 µM
[2]
  IC50: 14.7 µM
[3]
  IC50: 9.9 µM
[4]
  IC50: 4.5 µM
[5]
  IC50: 5.6 µM

## CC[C@@]12CC(C(=O)OC)=C3Nc4ccccc4[C@@]34CCN(C[C@@H]3O[C@@H]31)[C@@H]24 [LOCHNERICINE]
[1]
  IC50: > 40 µM
[2]
  IC50: > 40 µM
[3]
  IC50: > 40 µM
[4]
  IC50: 15.5 µM
[5]
  IC50: 24.7 µM
